According to ChEMBL document CHEMBL3608301, “Phenolic Compounds from Atriplex littoralis and Their Radiation-Mitigating Activity” (J Nat Prod, 2015):

How the values were obtained:
PBL [1] = assay: Radioprotective activity in 2-Gy gamma irradiated human PBL assessed as incidence of micronuclei in 1000 binucleated cells at 3.7 uM treated for 2 to 19 hrs followed by compound washout measured after 72 hrs by cytochalasin-B-blocked micronucleus assay (reference value: 183 +/- 9.6); assay type: functional
Method in brief: (§1)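 Venous blood from five healthy male volunteers was gamma-irradiated at 2 Gy (0.45 Gy/min) at room temperature, then cultured. Compounds (0.8–7.4 μM final) were added after irradiation for 19 h at 37 °C. Cells were rinsed and moved to fresh RPMI 1640 for 72 h. At least 1000 binucleated cells per sample were scored for micronuclei and CBPI calculated. Analysis used one-way ANOVA with Tukey test.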

PBL [2] = assay: Toxicity in 2-Gy gamma irradiated human PBL assessed as cytokinesis-block proliferation index at 7.4 uM treated for 2 to 19 hrs followed by compound washout measured after 72 hrs (reference value: 1.6 +/- 0.1); assay type: cell-based
PBL [3] = assay: Radioprotective activity in 2-Gy gamma irradiated human PBL assessed as incidence of micronuclei in binucleated cells at 3.7 uM treated for 2 to 19 hrs followed by compound washout measured after 72 hrs by cytochalasin-B-blocked micronucleus assay (reference value: 1.2 +/- 0.03); assay type: functional
Method in brief: (§2)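 Venous blood from five healthy male volunteers was γ-irradiated at 2 Gy (0.45 Gy/min) at room temperature and cultured. Compounds (0.8−7.4 μM final) were added 2 to 19 h after irradiation, at 37 °C. Cultures were then rinsed and moved to fresh RPMI 1640 for 72 h. Cytokinesis-block micronucleus assay: ≥1000 binucleated cells scored per sample (Countryman–Heddle criteria). Controls were non-treated irradiated cultures; one-way ANOVA with Tukey test.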

PBL [4] = assay: Radioprotective activity in 2-Gy gamma irradiated human PBL assessed as incidence of micronuclei in binucleated cells at 7.4 uM treated for 2 to 19 hrs followed by compound washout measured after 72 hrs by cytochalasin-B-blocked micronucleus assay (reference value: 1.2 +/- 0.03); assay type: functional; method in brief: as §2
PBL [5] = assay: Radioprotective activity in 2-Gy gamma irradiated human PBL assessed as binucleated cells with micronuclei at 1.8 uM treated for 2 to 19 hrs followed by compound washout measured after 72 hrs by cytochalasin-B-blocked micronucleus assay (reference value: 15.5 +/- 0.6%); assay type: functional; method in brief: as §2
PBL [6] = assay: Radioprotective activity in 2-Gy gamma irradiated human PBL assessed as binucleated cells with micronuclei at 3.7 uM treated for 2 to 19 hrs followed by compound washout measured after 72 hrs by cytochalasin-B-blocked micronucleus assay (reference value: 15.5 +/- 0.6%); assay type: functional; method in brief: as §2
PBL [7] = assay: Radioprotective activity in 2-Gy gamma irradiated human PBL assessed as frequency of micronuclei at 7.4 uM treated for 2 to 19 hrs followed by compound washout measured after 72 hrs by cytochalasin-B-blocked micronucleus assay relative to control; assay type: functional; method in brief: as §2
PBL [8] = assay: Toxicity in 2-Gy gamma irradiated human PBL assessed as cytokinesis-block proliferation index at 3.7 uM treated for 2 to 19 hrs followed by compound washout measured after 72 hrs (reference value: 1.6 +/- 0.1); assay type: cell-based
PBL [9] = assay: Radioprotective activity in 2-Gy gamma irradiated human PBL assessed as incidence of micronuclei in 1000 binucleated cells at 7.4 uM treated for 2 to 19 hrs followed by compound washout measured after 72 hrs by cytochalasin-B-blocked micronucleus assay (reference value: 183 +/- 9.6); assay type: functional; method in brief: as §1
PBL [10] = assay: Radioprotective activity in 2-Gy gamma irradiated human PBL assessed as incidence of micronuclei in binucleated cells at 1.8 uM treated for 2 to 19 hrs followed by compound washout measured after 72 hrs by cytochalasin-B-blocked micronucleus assay (reference value: 1.2 +/- 0.03); assay type: functional; method in brief: as §2
PBL [11] = assay: Radioprotective activity in 2-Gy gamma irradiated human PBL assessed as incidence of micronuclei in 1000 binucleated cells at 1.8 uM treated for 2 to 19 hrs followed by compound washout measured after 72 hrs by cytochalasin-B-blocked micronucleus assay (reference value: 183 +/- 9.6); assay type: functional; method in brief: as §2
PBL [12] = assay: Toxicity in 2-Gy gamma irradiated human PBL assessed as cytokinesis-block proliferation index at 1.8 uM treated for 2 to 19 hrs followed by compound washout measured after 72 hrs (reference value: 1.6 +/- 0.1); assay type: cell-based
PBL [13] = assay: Radioprotective activity in 2-Gy gamma irradiated human PBL assessed as frequency of micronuclei at 3.7 uM treated for 2 to 19 hrs followed by compound washout measured after 72 hrs by cytochalasin-B-blocked micronucleus assay relative to control; assay type: functional; method in brief: as §2
PBL [14] = assay: Radioprotective activity in 2-Gy gamma irradiated human PBL assessed as frequency of micronuclei at 1.8 uM treated for 2 to 19 hrs followed by compound washout measured after 72 hrs by cytochalasin-B-blocked micronucleus assay relative to control; assay type: functional; method in brief: as §2
PBL [15] = assay: Radioprotective activity in 2-Gy gamma irradiated human PBL assessed as binucleated cells with micronuclei at 7.4 uM treated for 2 to 19 hrs followed by compound washout measured after 72 hrs by cytochalasin-B-blocked micronucleus assay (reference value: 15.5 +/- 0.6%); assay type: functional; method in brief: as §2
PBL [16] = assay: Radioprotective activity in 2-Gy gamma irradiated human PBL assessed as incidence of micronuclei in 1000 binucleated cells at 7 uM treated for 2 to 19 hrs followed by compound washout measured after 72 hrs by cytochalasin-B-blocked micronucleus assay (reference value: 183 +/- 9.6); assay type: functional; method in brief: as §2
PBL [17] = assay: Radioprotective activity in 2-Gy gamma irradiated human PBL assessed as binucleated cells with micronuclei at 7 uM treated for 2 to 19 hrs followed by compound washout measured after 72 hrs by cytochalasin-B-blocked micronucleus assay (reference value: 15.5 +/- 0.6%); assay type: functional; method in brief: as §2
PBL [18] = assay: Radioprotective activity in 2-Gy gamma irradiated human PBL assessed as incidence of micronuclei in 1000 binucleated cells at 3.5 uM treated for 2 to 19 hrs followed by compound washout measured after 72 hrs by cytochalasin-B-blocked micronucleus assay (reference value: 183 +/- 9.6); assay type: functional; method in brief: as §2
PBL [19] = assay: Radioprotective activity in 2-Gy gamma irradiated human PBL assessed as frequency of micronuclei at 7 uM treated for 2 to 19 hrs followed by compound washout measured after 72 hrs by cytochalasin-B-blocked micronucleus assay relative to control; assay type: functional; method in brief: as §2
PBL [20] = assay: Toxicity in 2-Gy gamma irradiated human PBL assessed as cytokinesis-block proliferation index at 7 uM treated for 2 to 19 hrs followed by compound washout measured after 72 hrs (reference value: 1.6 +/- 0.1); assay type: cell-based
PBL [21] = assay: Toxicity in 2-Gy gamma irradiated human PBL assessed as cytokinesis-block proliferation index at 3.5 uM treated for 2 to 19 hrs followed by compound washout measured after 72 hrs (reference value: 1.6 +/- 0.1); assay type: cell-based
PBL [22] = assay: Radioprotective activity in 2-Gy gamma irradiated human PBL assessed as incidence of micronuclei in binucleated cells at 7 uM treated for 2 to 19 hrs followed by compound washout measured after 72 hrs by cytochalasin-B-blocked micronucleus assay (reference value: 1.2 +/- 0.03); assay type: functional; method in brief: as §2
PBL [23] = assay: Radioprotective activity in 2-Gy gamma irradiated human PBL assessed as frequency of micronuclei at 3.5 uM treated for 2 to 19 hrs followed by compound washout measured after 72 hrs by cytochalasin-B-blocked micronucleus assay relative to control; assay type: functional; method in brief: as §2
PBL [24] = assay: Radioprotective activity in 2-Gy gamma irradiated human PBL assessed as binucleated cells with micronuclei at 3.5 uM treated for 2 to 19 hrs followed by compound washout measured after 72 hrs by cytochalasin-B-blocked micronucleus assay (reference value: 15.5 +/- 0.6%); assay type: functional; method in brief: as §2
PBL [25] = assay: Radioprotective activity in 2-Gy gamma irradiated human PBL assessed as incidence of micronuclei in binucleated cells at 3.5 uM treated for 2 to 19 hrs followed by compound washout measured after 72 hrs by cytochalasin-B-blocked micronucleus assay (reference value: 1.2 +/- 0.03); assay type: functional; method in brief: as §2

## OC[C@H]1O[C@@H](Oc2ccc(O)cc2)[C@H](O)[C@@H](O)[C@@H]1O [ARBUTIN]
PBL [1]
  Activity: 189.3
PBL [2]
  Activity: 1.6
PBL [3]
  Activity: 1.3
PBL [4]
  Activity: 1.2
PBL [5]
  Activity: 15.1%
PBL [6]
  Activity: 15%
PBL [7]
  Activity: 107.8%
PBL [8]
  Activity: 1.8
PBL [9]
  Activity: 197.2
PBL [10]
  Activity: 1.3
PBL [11]
  Activity: 191.2
PBL [12]
  Activity: 1.7
PBL [13]
  Activity: 103.4%
PBL [14]
  Activity: 104.5%
PBL [15]
  Activity: 15.8%

## OC[C@H]1O[C@@H](OCc2ccc(O)cc2)[C@H](O)[C@@H](O)[C@@H]1O
PBL [16]
  Activity: 159.2
PBL [17]
  Activity: 13.6%
PBL [18]
  Activity: 155.7
PBL [19]
  Activity: 87%
PBL [20]
  Activity: 1.7
PBL [5]
  Activity: 13.1%
PBL [21]
  Activity: 1.8
PBL [10]
  Activity: 1.2
PBL [22]
  Activity: 1.2
PBL [11]
  Activity: 156.4
PBL [12]
  Activity: 1.7
PBL [23]
  Activity: 85.1%
PBL [14]
  Activity: 85.5%
PBL [24]
  Activity: 13.1%
PBL [25]
  Activity: 1.2
